Paper PMC5963734 (Neuron, 2018)

Test system: PSD-95 - α-actinin interaction
Test: Competition of co-IP of α-actinin with PSD-95 from brain lysates
Parameters: species or system rat
Conditions: added to Triton X-100 brain lysate during IP of PSD-95; Figure 3D
Method in brief: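 Adult rat brain (1 g) homogenised on ice in buffer A (150 mM NaCl, 10 mM HEPES, 10 mM EDTA, 10 mM EGTA, pH 7.4) with protease inhibitors and 1% Triton X-100, then cleared at 250,000 × g for 30 min. Competitors added: PSD-95 peptide 1-13, GST-PSD-95 1-64, peptide 15-36, or Ca2+ plus CaM. Per IP, 1 mg protein, 1 μg PSD-95 antibody and protein G-Sepharose, 4 h at 4 °C; three washes.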

B1: GST-PSD-95 1-64 (N-term): GST fusion protein of the N-terminal 64 residues of PSD-95 (protein)
chain: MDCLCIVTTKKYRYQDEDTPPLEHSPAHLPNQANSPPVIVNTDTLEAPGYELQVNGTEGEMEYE
modifications: left off: GST, N-terminal, kept
disruption of co-IP of α-actinin with PSD-95: disrupted
